High-throughput results as filed in PubChem.
A selection: hits, their analogues and other compounds. The true share with any hit is near 2.5%.
TCR CD3 inh = human TCR-CD3 binding inhibition; TAMRA-labeled TCR probe fluorescence, biochemical; inhibition, % at 9.4 µM; 360,000 compounds, 0.37% hits; in the data active = inhibition above about 19%;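 note: recombinant mutant TCR 2C K166C tagged with TAMRA read by polarization; 0% = receptor in buffer alone and 100% = receptor with positive control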
HTRA1 inhibitor = blocks human HTRA1 serine peptidase | Q92743 | recombinant HTRA1, FP-rhodamine activity-based probe, fluorescence polarization | inhibition, % at 5.96 µM | 340,000 compounds, 0.5% hits; in the data active = inhibition above about 36%;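 note: 0% = enzyme with DMSO and 100% = wells lacking enzyme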
ABHD4 inh = inhibitors of mouse ABHD4; purified mABHD4, FP-Rh probe fluorescence polarization; inhibition, % at 8.92 µM; 370,000 compounds, 0.54% hits;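 active = inhibition exceeding the mean over every tested compound plus 3 SD, cut at about 30% in these data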;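 note: 0% = plate median of compound wells and 100% = S159A mutant with DMSO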
Target sequence (Q8VD66 whole entry, looked up): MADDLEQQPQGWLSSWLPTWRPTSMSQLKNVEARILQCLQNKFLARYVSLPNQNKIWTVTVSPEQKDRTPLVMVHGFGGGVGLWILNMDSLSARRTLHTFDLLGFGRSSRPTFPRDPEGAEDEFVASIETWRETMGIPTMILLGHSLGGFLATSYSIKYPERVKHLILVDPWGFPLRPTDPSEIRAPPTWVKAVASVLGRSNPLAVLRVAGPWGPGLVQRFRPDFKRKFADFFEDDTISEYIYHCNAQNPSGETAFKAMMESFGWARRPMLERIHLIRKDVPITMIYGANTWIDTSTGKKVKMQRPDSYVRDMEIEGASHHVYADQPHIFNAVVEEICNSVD
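System: mouse ABHD4 enzyme, wild type / Medium: HEPES pH 7.0, NaCl, Pluronic buffer / Reagent: FP-Rh activity-based fluorescent probe / Control set: S159A mutant high control, sample median low control / Detection: fluorescence polarization with parallel and perpendicular emission, 525/598 nm / Schedule: 45 min + 60 min at 25 °C / Compound dosing: 8.92 µM, single dose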
PRMT1 inh = blocks human protein arginine methyltransferase 1. Q99873. recombinant PRMT1, activity-based probe fluorescence polarization. inhibition, % at 2.79 µM. 370,000 compounds, 1.3% hits;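 active = inhibition above about 21% made by adding two undisclosed values, limit read from the data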
Target sequence (Q99873 whole entry, looked up): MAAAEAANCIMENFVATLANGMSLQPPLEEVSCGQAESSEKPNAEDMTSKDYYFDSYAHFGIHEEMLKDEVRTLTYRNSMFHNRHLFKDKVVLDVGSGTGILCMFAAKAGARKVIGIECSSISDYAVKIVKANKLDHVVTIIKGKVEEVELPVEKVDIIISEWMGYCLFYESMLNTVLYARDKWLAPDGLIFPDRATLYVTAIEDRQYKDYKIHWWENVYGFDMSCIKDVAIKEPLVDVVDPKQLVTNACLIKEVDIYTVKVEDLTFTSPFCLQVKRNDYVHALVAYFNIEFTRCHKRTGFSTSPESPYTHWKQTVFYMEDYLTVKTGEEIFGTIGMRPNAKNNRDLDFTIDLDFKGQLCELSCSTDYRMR
SIAE primary = human SIAE inhibition, primary screen. SIAE FP-Rh probe binding, fluorescence polarization. 370,000 compounds, 0.69% hits. Q9HAT2. inhibition, % at 9.66 µM;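 active = inhibition above a cutoff: mean of compounds within the control limits plus 3 SD of those, cut at about 17% in these data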;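 note: 0% = plate median of compound wells and 100% = probe without SIAE protein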
HTRA1 inh conf = HTRA1 (human) inhibition, confirmation; shares compounds with HTRA1 inhibitor; recombinant HTRA1, FP-rhodamine activity-based probe, fluorescence polarization; inhibition, % at 5.96 µM; 1,600 compounds, 66% hits;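 active = mean inhibition over three repeats above a set limit taken from the earlier primary screen, cut at about 37% in these data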;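 note: 0% = HTRA1 with DMSO and 100% = wells lacking HTRA1; inhibitors block probe binding so polarization drops and inhibition rises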
* = called active by the depositor; . = no result shown.

SMILES	TCR CD3 inh	HTRA1 inhibitor	ABHD4 inh	PRMT1 inh	SIAE primary	others
N#Cc1ccc(NC(=S)N2Cc3cc(Br)ccc3-n3nncc3C2)cc1	8.6	.	-6.3	-3.2	0.9
O=C(O)c1ccc2c(c1)C1C(Cl)C(Sc3ccccc3[N+](=O)[O-])CC1C(c1cccc([N+](=O)[O-])c1)N2 (stereo not drawn)	.	81.1*	.	.	.
COC(=O)C1=C(c2c(C)noc2C)C[C@@H]2CC[C@H]1N2C(=O)NCCCOC(C)C	1.5	-0.7	-3.3	-0.7	31.1*
N#CCC[C@@H]1CC[C@]2(CCCN(Cc3ccncc3)C2)O1	.	.	0.6	1.6	3.0
CCOc1ccc(N2C(=O)/C(=C\c3cccs3)C(=O)NC2=S)cc1	-63.1	.	-123.2	19.0	-37.1
C=CCN1C[C@H](C)N(C(c2ccc(C(=O)N(CC)CC)cc2)c2cccc(OC)c2)CC1C (stereo partly drawn)	-4.2	.	-6.0	-6.7	2.6
CCCCn1c(=O)c(C(=O)Nc2ccccc2N)c(O)c2ccccc21	-9.0	39.7*	2.9	3.7	-11.4	HTRA1 inh conf=20.1
CCOC(=O)COc1ccc(/C=C2\C(=O)NC(=S)N(c3ccc(OC)cc3)C2=O)cc1OC	-3.8	0.7	8.4	22.6*	-2.6
CCOc1ccc(N2C(=O)/C(=C/c3ccco3)C(=O)NC2=S)cc1	.	53.9*	.	.	.
CCN(CC)C(=O)c1ccc2c(c1)C1C(Cl)C(Sc3ccccc3[N+](=O)[O-])CC1C(C(=O)O)N2 (stereo not drawn)	.	78.1*	.	.	.	HTRA1 inh conf=76.7*
c1ccc(Cn2nnnc2C2CN=C(c3ccccc3)c3ccccc3N2)cc1 (stereo not drawn)	.	.	-4.3	2.0	-1.1
O=C(O)CNC1c2ccccc2CSc2ccccc21 (stereo not drawn)	-1.0	.	2.7	21.2*	-1.0
CCCCCC[N+](=O)[O-]	2.5	1.8	-1.9	-0.5	-1.1
CCN1C(=O)NC(=O)/C(=C\c2ccc(N3CCOCC3)cc2OC)C1=O	-22.1	.	2.0	21.2*	-78.0
COc1ccc2c(c1OC)C(=O)OC2c1c(O)n(C2CCCCC2)c(=O)[nH]c1=O (stereo not drawn)	-6.7	-0.8	-6.1	23.4*	4.4
COc1ccc2[nH]c3c(c2c1)CCNC3C (stereo not drawn)	-15.9	-1.0	-2.9	-1.3	2.1
O=c1[nH]c(=S)n(C2CC2)c(O)c1/C=N/Nc1ccccc1	-15.8	-3.5	-14.2	18.8	-1.3
O=c1[nH]c(=O)n(CCC2=CCCCC2)c(O)c1/C=N/Nc1ccccc1	-1.7	-4.0	7.0	21.9*	4.6
CCN(CC)c1ccc(/C=C2\C(=O)NC(=O)N(Cc3ccco3)C2=O)cc1	-78.4	-39.8	-65.0	22.3*	-84.5
Cc1ccc(N2C(=O)NC(=O)/C(=C/C=C/c3ccco3)C2=O)cc1	-3.9	0.1	-8.4	24.0*	-26.2
COc1cc(CCN)c(OC)cc1C	2.2	.	-0.1	-0.9	2.3
CC(c1ccccc1)n1cc(C(=O)NC2CCCC2)nn1 (stereo not drawn)	.	.	-2.5	0.5	-1.7
Cn1c(O)c(C=Nc2cccc(C(F)(F)F)c2)c(=O)n(C)c1=O	3.0	0.7	-5.3	22.1*	-3.7
CCOC(=O)CC[C@@H]1CC[C@]2(CCCN(Cc3ccncc3)C2)O1	.	.	7.3	1.6	4.8
CCCCCn1c(=O)c(C(=O)Nc2ccccc2N)c(O)c2ccccc21	5.4	10.1	1.7	-3.2	1.0
SMILES	TCR CD3 inh	HTRA1 inhibitor	ABHD4 inh	PRMT1 inh	SIAE primary	others
CC(C)(C)n1nnnc1C1CN=C(c2ccccc2)c2ccccc2N1 (stereo not drawn)	.	.	2.9	-2.2	-1.6
COC(=O)[C@H]1C[C@@]2(C)c3ccccc3N[C@H]2N1	.	.	-0.4	1.7	3.1
O=c1c2ccccc2nc(/C=C/c2ccc(O)c(O)c2)n1-c1ccccc1	4.5	64.4*	19.0	14.9	-9.9	HTRA1 inh conf=87.1*
COc1ccc(Cc2cn(C)c(N)n2)cc1	.	.	2.2	2.7	3.2
CCN(CC)C(=O)c1ccc2c(c1)C1C=CCC1C(C(=O)O)N2 (stereo not drawn)	23.9*	59.3*	53.7*	49.0*	16.9	HTRA1 inh conf=54.6*
O=c1c2ccccc2nc(/C=C/c2ccccc2)n1-c1ccc(O)cc1	-3.4	-36.3	-12.5	-0.7	-13.6
CC(C)(C)OC(=O)c1c(N)n(Cc2ccco2)c2nc3ccccc3nc12	-5.5	-10.4	3.1	21.2*	-9.1
CCN(CC)P(=S)(c1c(C)nc2ccccn12)c1c(C)nc2ccccn12	-5.4	-7.5	6.2	23.6*	9.1
COc1ccc2c3c([nH]c2c1)C(C)NCC3 (stereo not drawn)	24.7*	18.4	10.3	-3.2	6.5
C=CCCC(NC(=O)OCc1ccccc1)P(=O)(Oc1ccccc1)Oc1ccccc1 (stereo not drawn)	.	.	-8.1	3.4	-1.6
Cc1ccc2c(c1Cl)NC(C(=O)O)C1CC(Sc3ccccc3[N+](=O)[O-])C(Cl)C21 (stereo not drawn)	.	42.8*	.	.	.	HTRA1 inh conf=41.3*
CCOC(=O)CC[C@@H]1CC[C@]2(CCCN(Cc3ccccn3)C2)O1	.	.	3.6	3.2	-0.1
Cc1cc2c(C(C)C)c(O)c(O)c(C=O)c2c(O)c1-c1c(C)cc2c(C(C)C)c(O)c(O)c(C=O)c2c1O	5.1	.	92.4*	25.5*	18.6*
O=C1NCN(c2ccccc2)C12CCN(C(c1ccccc1)c1nnnn1C1CCCC1)CC2 (stereo not drawn)	-2.9	.	-1.8	-0.8	-0.4
COc1ccc(OC)c(N2C(=O)NC(=O)/C(=C\c3ccc([N+](=O)[O-])s3)C2=O)c1	-32.1	31.0	-35.2	27.7*	-7.9
N#Cc1ccc2nc(-c3ccc(CN4CCC(n5nnc6ccccc65)CC4)cc3)c(-c3ccccc3)nc2c1	0.2	.	0.3	2.2	-6.5
C=CCn1c(O)c(C=Nc2ccc(F)cc2)c(=O)[nH]c1=O	0.1	3.2	0.7	6.7	-5.6
Cn1c(O)c(C=Nc2ccc(Br)cc2)c(=O)n(C)c1=O	-2.0	6.3	-1.1	2.5	2.2
O=C1NC(=O)N(c2ccccc2)C(=O)/C1=C\c1ccc([N+](=O)[O-])s1	-18.8	.	-4.8	11.9	-14.8
O=C1NC(=O)N(Cc2ccco2)C(=O)/C1=C/c1cccn1CCOc1ccccc1Cl	-2.9	-1.4	-12.6	21.9*	-23.9
Cc1cc(N2CCNC[C@H]2C)ccc1N1CCN[C@H](C)C1	2.2	.	-5.8	-2.2	-1.4
COC(=O)[C@@]1(O)c2c(oc3cccc(O)c3c2=O)C=C[C@H]1O	.	.	-0.1	5.0	-1.5
O=c1[nH]c(=S)n(C2CC2)c(O)c1/C=N/Nc1cccc2ccccc12	-3.6	40.9*	26.7	12.6	11.0	HTRA1 inh conf=21.6
COc1cc(/C=C2\C(=O)NC(=O)N(CCc3ccc(F)cc3)C2=O)ccc1O	-8.7	-12.0	3.5	24.4*	-9.0
CN1C(=O)N(C)C(=O)C2(Sc3ccccc3C2=O)C1=O	6.4	8.6	14.6	27.1*	5.5
